Calls of active or inactive are those of the source. No cut-off for these calls is given here.

This note sets out measurements from ChEMBL document CHEMBL1156455, “Interaction between HIV-1 Rev and integrase proteins: a basis for the development of anti-HIV peptides” (J Biol Chem, 2007).

In assay [1] the target is Human immunodeficiency virus type 1 integrase (Human immunodeficiency virus 1) (UniProt Q7ZJM1). Nature of the assay: (§1) Inhibition of HIV1 integrase by quantitative ELISA. The procedure, abridged: (§2)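 Overall integration reaction: 390 nM IN preincubated 10 min with peptide, then 1 µM biotin/digoxigenin-labelled duplex oligonucleotide in 20 mM Hepes pH 7.5, 10 mM MgCl2, 10 mM DTT, 10% Me2SO, 5% PEG-8000, 0.1 mg/ml BSA for 1 h at 37 °C. Stopped with EDTA/NaCl/salmon sperm DNA buffer; product read by immunoassay on avidin-coated plates.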
Sequence of Human immunodeficiency virus type 1 integrase (Human immunodeficiency virus 1) (Q7ZJM1 as listed by the source): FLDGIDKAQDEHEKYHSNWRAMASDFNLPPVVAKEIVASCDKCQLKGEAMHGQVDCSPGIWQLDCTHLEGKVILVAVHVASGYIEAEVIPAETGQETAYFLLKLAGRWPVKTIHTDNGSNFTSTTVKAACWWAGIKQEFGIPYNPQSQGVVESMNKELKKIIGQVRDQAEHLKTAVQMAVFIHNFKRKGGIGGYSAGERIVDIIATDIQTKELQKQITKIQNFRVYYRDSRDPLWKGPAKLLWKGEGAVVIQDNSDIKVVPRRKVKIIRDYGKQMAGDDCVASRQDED
(In general: ELISA stands for enzyme-linked immunosorbent assay.)

For assay [2] the target is unchanged. Nature of the assay: Inhibition of HIV1 integrase by qualitative integration assay system. The procedure, abridged:
(§3)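 IN (0.8 µM) incubated with peptides; 3'-end processing or strand-transfer activity followed on labelled gel-purified oligonucleotide substrates by gel size shift or specific cleavage.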

The test system of assay [3] is Human immunodeficiency virus 1. In words: Inhibition of HIV1 replication in human TZM-bl cells assessed as beta-galactosidase activity at 2.5 uM. It is filed as functional. The procedure, abridged: (§4)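 TZM-bl cells carrying TAR-driven β-galactosidase, incubated with peptides, then infected with HIV-1 in 20 µg/ml DEAE-dextran. Cells fixed 2 days post-infection, stained with X-gal, and blue cells counted by light microscopy.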

Assay [4] deals with Human immunodeficiency virus 1. Nature of the assay: Inhibition of HIV1 replication in human T-lymphoid H9 cells assessed as decrease in viral p24 level. Type of assay: functional, organism-based. In a few lines: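 H9 cells pretreated 2 h with peptide, infected with wild-type HIV-1 (HXB2, from transfected HEK293T) at m.o.i. 0.1 for 1 h at 37 °C, washed, cultured 10 days; p24 measured by capture immunoassay.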

Assay [5] concerns the target T1, Human immunodeficiency virus type 1 integrase (Human immunodeficiency virus 1, UniProt Q7ZJM1). Nature of the assay: Binding affinity to HIV1 integrase by fluorescence anisotrophy. In a few lines: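 Fluorescein-labelled peptide (final 0.05 to 0.1 µM) in 20 mM Tris pH 7.4 at 10 °C; 100 µM IN (taken as monomer) titrated in 20 steps of 10 µl at 15-min intervals. Anisotropy read at ex 480/em 530 nm after each addition; data fitted to Hill equation for Ka (Kd = 1/Ka).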

For assay [6], the system named is Human immunodeficiency virus 1. Nature of the assay: Inhibition of HIV1 delta env/VSV-G replication in human sup T1 T-lymphoid […] cells assessed as inhibition of total viral DNA at 12.5 uM after 2 hrs by RT-PCR. Type of assay: functional, organism-based. In a few lines:
(§5)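 Sup T1 cells pretreated 2 h with 12.5 µM peptide or 2 µM azidothymidine, then infected with HIV-1 Δenv/VSV-G at m.o.i. 2 for 6 h. Gag and Nef DNA amplified by PCR from 10 ng total cell DNA, 29 cycles.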

Assay [7] deals with Human immunodeficiency virus type 1 integrase (Human immunodeficiency virus 1) (UniProt Q7ZJM1). In words: Inhibition of recombinant HIV1 integrase strand transfer activity. The procedure, abridged:
as §3

Assay [8] shares this target. Nature of the assay: Inhibition of recombinant HIV1 integrase 3'-end processing activity. The procedure, abridged: as §3
Assay [9] deals with Human immunodeficiency virus 1. Nature of the assay: Inhibition of HIV1 delta env/VSV-G replication in human sup T1 T-lymphoid […] cells assessed as inhibition of viral DNA integration by RT-PCR. Type of assay: functional, organism-based. The procedure, abridged:
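Sup T1 cells pretreated 2 h with peptide, infected with HIV-1 Δenv/VSV-G at m.o.i. 2 for 24 h. Integrated DNA quantified by two-round Alu-LTR PCR (12 cycles, then 50 real-time cycles) against an HXB2 plasmid standard curve (5 ng to 0.25 fg), quadruplicate samples.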

The target in assay [10] is T1, Human immunodeficiency virus type 1 integrase. The assay is described as §1. In a few lines: as §2
The test system of assay [11] is Human immunodeficiency virus 1. Nature of the assay: Inhibition of HIV1 replication in human TZM-bl cells assessed as beta-galactosidase activity. It is filed as functional, organism-based. The procedure, abridged:
as §4

Assay [12] deals with Human immunodeficiency virus 1. In words: Inhibition of HIV1 delta env/VSV-G replication in human sup T1 T-lymphoid […] cells assessed as inhibition of total viral DNA at 2 uM after 2 hrs by RT-PCR. It is filed as functional, organism-based. In a few lines:
as §5

T1 sequence (Q7ZJM1 whole entry): as the sequence (Q7ZJM1 as listed by the source) above

On to H-FRKLIYLTKVL-OH, for which the outcome in [1] was Active. Also, the outcome in assay [2], in [3] and in [4] was inactive.

Usually Kd stands for a measure of binding affinity in units of concentration. Read a low Kd as a tighter complex. `CC[C@H](C)[C@H](NC(=O)[C@H](CC(C)C)NC(=O)[C@H](CCCNC(=N)N)NC(=O)[C@@H](NC(=O)[C@@H](NC(=O)[C@H](CCCCN)NC(=O)[C@H](CC(C)C)NC(=O)[C@H](CC(C)C)NC(=O)[C@H](CCC(=O)O)NC(=O)[C@H](CCC(=O)O)NC(=O)[C@H](CC(=O)O)NC(=O)[C@H](CO)NC(=O)[C@H](CC(=O)O)NC(=O)CNC(=O)[C@H](CO)NC(=O)[C@H](CCCNC(=N)N)NC(=O)CNC(=O)[C@H](C)NC(=O)[C@@H](N)CCSC)[C@@H](C)O)C(C)C)C(=O)N[C@@H](CCCCN)C(=O)N[C@@H](Cc1ccccc1)C(=O)N[C@@H](CC(C)C)C(=O)N[C@@H](Cc1ccc(O)cc1)C(=O)N[C@@H](CCC(N)=O)C(=O)N[C@@H](CO)C(=O)N[C@@H](CC(N)=O)C(=O)N1CCC[C@H]1C(=O)N1CCC[C@H]1C(=O)N1CCC[C@H]1C(=O)N[C@@H](CO)C(=O)O` yielded a Kd in assay [5] of 6.5 µM. Besides, the outcome in [6] was inactive.

With `CC[C@H](C)[C@H](NC(=O)[C@H](CC(C)C)NC(=O)[C@H](CCCNC(=N)N)NC(=O)[C@@H](NC(=O)[C@@H](NC(=O)[C@H](CCCCN)NC(=O)[C@@H](N)CC(C)C)[C@H](C)O)C(C)C)C(=O)N[C@@H](CCCCN)C(=O)N[C@@H](Cc1ccccc1)C(=O)N[C@@H](CC(C)C)C(=O)N[C@@H](Cc1ccc(O)cc1)C(=O)N[C@@H](CCC(N)=O)C(=O)N[C@@H](CO)C(=O)N[C@@H](CC(N)=O)C(=O)N1CCC[C@H]1C(=O)O`, the outcome in assay [7], in assay [8] and in [9] was Active.

The IC50 is the concentration that gives 50% inhibition. The low end stands for inhibition by little substance, the high end for a need for much substance. A word on the inhibition: it is the change of the read-out against control, counted positive when it falls. The molecule H-LKTVRLIKFLY-OH [LKTVRLIKFLY] had a Kd in assay [5] of 2.8 µM. Moreover, the outcome in assay [7], in assay [8] and in [4] was Active. Besides, half-maximal inhibition in assay [10] (IC50) was put at 25 µM. For the same molecule, the inhibition at 2.5 µM in assay [3] (Human immunodeficiency virus 1, TZM-bl) amounted to 70%. The outcome in assay [6] was inactive. Besides, in assay [11], the Activity entry is “Dose-dependent effect”.

Turning to H-DEELLKTVRLIKFLY-OH, the result in assay [7] and in assay [8] was Active.

On to H-SGDSDEELLKTVRLI-OH, for which the result in assay [7] was inactive. Moreover, the result in [8] was Active.

For H-QRQIRSISGWILSTYLGRPAEPVPLQ-OH, in assay [5], the Kd was determined as 11.2 µM. This lies in the double-digit micromolar range.

In the case of `CC[C@H](C)[C@H](NC(=O)[C@H](CO)NC(=O)[C@H](Cc1c[nH]c2ccccc12)NC(=O)[C@@H](NC(=O)[C@H](CCCNC(=N)N)NC(=O)CNC(=O)[C@H](CO)NC(=O)[C@@H]1CCCN1C(=O)[C@H](CO)NC(=O)[C@@H](NC(=O)[C@H](CCCNC(=N)N)NC(=O)[C@H](Cc1ccc(O)cc1)NC(=O)[C@H](CC(C)C)NC(=O)CNC(=O)[C@@H](N)CC(C)C)[C@H](C)O)[C@@H](C)CC)C(=O)O`, the outcome in assay [1] was Active. Also, the outcome in assay [2], in assay [3] and in [4] was inactive.

In the case of H-RLIKFLYQSNPPPSP-OH, the result in assay [7] and in assay [8] was inactive.

In turn, H-FVSTHFSVPASPWLLLIDIV-OH gave an equilibrium dissociation constant (Kd) in assay [5] of 7.5 µM.

Take H-STYLGRPAEPVPLQL-OH: the result in assay [7] and in assay [8] was inactive.

In assay [5], H-RSISGWILSTYLGRP-OH showed a Kd of 6.9 µM. Also, the result in assay [7], in assay [8], in assay [3], in assay [4] and in assay [9] was Active. For the same molecule, half-maximal inhibition in assay [10] (IC50) required 25 µM. For the same molecule, the result in [6] was inactive. Moreover, in assay [11], the Activity result is “Dose-dependent effect”.

For the molecule H-GWILSTYLGRPAEPV-OH, the result in assay [7] was inactive.

For H-WRERQRQIRSISGWI-OH, the result in assay [7] and in assay [8] was inactive.

H-QRQIRSISGWILSTY-OH: the result in assay [7] and in [8] was Active.

In the case of `Cc1cn([C@H]2C[C@H](N=[N+]=[N-])[C@@H](CO)O2)c(=O)[nH]c1=O`, the result in assay [12] was Active.

In the case of `CSCC[C@H](N)C(=O)N[C@@H](C)C(=O)NCC(=O)N[C@@H](CCCNC(=N)N)C(=O)N[C@@H](CO)C(=O)NCC(=O)N[C@@H](CC(=O)O)C(=O)N[C@@H](CO)C(=O)N[C@@H](CC(=O)O)C(=O)N[C@@H](CCC(=O)O)C(=O)N[C@@H](CCC(=O)O)C(=O)N[C@@H](CC(C)C)C(=O)N[C@@H](CC(C)C)C(=O)N[C@@H](CCCCN)C(=O)N[C@H](C(=O)O)[C@@H](C)O`, the result in assay [7] and in assay [8] was inactive.
